# Assay results published in ChEMBL document CHEMBL1122685, “Identification of an acridine photoaffinity probe for trypanocidal action” (1984).
# Key:
# Type in all cases: functional
# [1] = system: Trypanosoma brucei; experiment: Trypanocidal activity against Trypanosoma brucei, exposure of parasites to compound prior to injection into mice at 10 e-4 M concentration in dark conditions
# How it was run: (§1)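 T. brucei EATRO 110 was separated from blood on DEAE-cellulose and washed in Tris-saline-glucose (TSG). Parasites at 5×10^6/mL in TSG were gently rotated 10 min with drug at the final concentration, kept dark under a red safelight until injection. Swiss mice, five per group, received 5×10^5 parasites ip in 0.1 mL. Read-out was mean days survival ±SD over 30 days, against untreated-parasite controls.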
# [2] = system: Trypanosoma brucei; experiment: Trypanocidal activity against Trypanosoma brucei, exposure of parasites to compound prior to injection into mice at 10 e-4 M concentration in presence of light; design: unit: days
# How it was run: (§2)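 DEAE-purified T. brucei EATRO 110 at 5×10^6/mL in TSG was mixed with drug at the final concentration by gentle rotation for 10 min. Samples were light-activated for 10 min under a 30W fluorescent lamp 4 cm above. 5×10^5 treated parasites in 0.1 mL were injected ip into Swiss mice, five per group. Survival was scored daily for 30 days and reported as mean days ±SD, with untreated controls.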
# [3] = system: Trypanosoma brucei; experiment: Trypanocidal activity against Trypanosoma brucei, exposure of parasites to compound prior to injection into mice at 10 e-5 M concentration in dark conditions; how it was run: as §1
# [4] = system: Trypanosoma brucei; experiment: Trypanocidal activity against Trypanosoma brucei, exposure of parasites to compound prior to injection into mice at 10 e-5 M concentration in presence of light; design: unit: days; how it was run: as §2
# [5] = system: Trypanosoma brucei; experiment: Compound is evaluated for trypanocidal activity against Trypanosoma brucei, by exposing the parasites directly to compound prior to injection to mice at 10 e-6 M concentration (pre) in presence of light.
# How it was run: (§3)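 Compound was irradiated 1 h before contact with T. brucei EATRO 110 (5×10^6/mL in TSG, final drug concentration). After 10 min gentle rotation, the mixture was irradiated again for 10 min under a 30W fluorescent lamp at 4 cm. 5×10^5 parasites in 0.1 mL were given ip to five Swiss mice per group. Read-out was mean days survival ±SD over 30 days, with untreated controls.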
# [6] = system: Trypanosoma brucei; experiment: Trypanocidal activity against Trypanosoma brucei, exposure of parasites to compound prior to injection into mice at 10 e-6 M concentration in dark conditions; how it was run: as §1
# [7] = system: Trypanosoma brucei; experiment: Trypanocidal activity against Trypanosoma brucei, exposur of parasites to compound prior to injection into mice at 10 e-6 M concentration in presence of light; design: unit: days; how it was run: as §2
# [8] = system: Trypanosoma brucei; experiment: Compound is evaluated for trypanocidal activity against Trypanosoma brucei, by exposing the parasites directly to compound prior to injection to mice at 10 e-7 M concentration in dark conditions; design: unit: days; how it was run: as §1
# [9] = system: Trypanosoma brucei; experiment: Compound is evaluated for trypanocidal activity against Trypanosoma brucei, by exposing the parasites directly to compound prior to injection to mice at 10 e-7 M concentration in presence of light; design: unit: days; how it was run: as §2
# [10] = system: Trypanosoma brucei; experiment: Compound is evaluated for trypanocidal activity against Trypanosoma brucei, by exposing the parasites directly to compound prior to injection to mice at 10 e-5 M concentration (pre) in dark conditions
# How it was run: (§4)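 Drug was preirradiated 1 h with visible light, then added at the final concentration to T. brucei EATRO 110 (5×10^6/mL in TSG) and rotated 10 min. The parasites were then kept dark with a red safelight. Swiss mice, five per group, were injected ip with 0.1 mL holding 5×10^5 parasites. Mean days survival ±SD was scored over 30 days against untreated-parasite controls.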
# [11] = system: Trypanosoma brucei; experiment: Compound is evaluated for trypanocidal activity against Trypanosoma brucei, by exposing the parasites directly to compound prior to injection to mice at 10 e-5 M concentration (pre) in presence of light; how it was run: as §3
# [12] = system: Trypanosoma brucei; experiment: Compound is evaluated for trypanocidal activity against Trypanosoma brucei, by exposing the parasites directly to compound prior to injection to mice at 10 e-6 M concentration (pre) in dark conditions; how it was run: as §4
# [13] = system: Trypanosoma brucei; experiment: Compound is evaluated for trypanocidal activity against Trypanosoma brucei, by exposing the parasites directly to compound prior to injection to mice at 10 E-6 M concentration in dark conditions; how it was run: as §1
# [14] = system: Trypanosoma brucei; experiment: Compound is evaluated for trypanocidal activity against Trypanosoma brucei, by exposing the parasites directly to compound prior to injection to mice at 10 E-6 M concentration in presence of light; how it was run: as §2
# [15] = system: Trypanosoma brucei; experiment: Compound is evaluated for trypanocidal activity against Trypanosoma brucei, by exposing the parasites directly to compound prior to injection to mice at 10 E-4 M concentration in dark conditions; how it was run: as §1
# [16] = system: Trypanosoma brucei; experiment: Compound is evaluated for trypanocidal activity against Trypanosoma brucei, by exposing the parasites directly to compound prior to injection to mice at 10 E-4 M concentration in presence of light; how it was run: as §2
# [17] = system: Trypanosoma brucei; experiment: Compound is evaluated for trypanocidal activity against Trypanosoma brucei, by exposing the parasites directly to compound prior to injection to mice at 10 E-5 M concentration in dark conditions; how it was run: as §1
# [18] = system: Trypanosoma brucei; experiment: Compound is evaluated for trypanocidal activity against Trypanosoma brucei, by exposing the parasites directly to compound prior to injection to mice at 10 E-5 M concentration in presence of light; how it was run: as §2
# [19] = system: Trypanosoma brucei; experiment: Compound is evaluated for trypanocidal activity against Trypanosoma brucei, by exposing the parasites directly to compound prior to injection to mice at 10 e-5 M concentration in presence of light; how it was run: as §2
structure (smiles),measurement,setting,value
Nc1ccc2c(N)c3ccccc3nc2c1,Mean survival time of infected mice (days),[1],30
same,Activity,[2],30
same,Activity,[3],8.1
same,Activity,[4],30
same,Mean survival of mice (days),[5],27.8
same,Activity,[6],5
same,Activity,[7],17.4
same,Activity,[8],5.2
same,Activity,[9],15
[N-]=[N+]=Nc1ccc2cc3ccc(N)cc3nc2c1,Mean survival time of infected mice (days),[1],8.3
same,Activity,[2],30
same,Activity,[10],5.2
same,Activity,[11],5.2
same,Activity,[3],5.5
same,Activity,[4],12.7
same,Mean survival of mice (days),[5],5.4
same,Activity,[6],4.6
same,Activity,[7],11.2
same,Activity,[8],5.7
same,Activity,[9],5.9
C[n+]1c2cc(N)ccc2cc2ccc(N=[N+]=[N-])cc21.[Cl-],Mean survival time of infected mice (days),[1],30
same,Activity,[2],30
same,Activity,[3],18.2
same,Activity,[4],30
same,Activity,[12],6.3
same,Mean survival of mice (days),[5],5.5
same,Activity,[6],6.9
same,Activity,[7],30
same,Activity,[8],6.4
same,Activity,[9],30
[N-]=[N+]=Nc1ccc2nc3ccccc3c(N)c2c1,Mean survival time of infected mice (days),[1],9.8
same,Activity,[2],30
same,Activity,[3],5.4
same,Activity,[4],30
same,Mean survival of mice (days),[5],4.6
same,Activity,[6],4.8
same,Activity,[7],11.6
same,Activity,[8],4.6
same,Activity,[9],6
[N-]=[N+]=Nc1ccc2cc3ccc(N=[N+]=[N-])cc3nc2c1,Mean survival time of infected mice (days),[1],6
same,Activity,[2],5.5
C[n+]1c2cc(N=[N+]=[N-])ccc2cc2ccc(N=[N+]=[N-])cc21.[Cl-],Mean survival time of infected mice (days),[1],30
same,Activity,[2],30
same,Activity,[3],6
same,Activity,[4],26.6
same,Mean survival of mice (days),[5],5.4
same,Activity,[6],5.8
same,Activity,[7],8.2
same,Activity,[8],5.4
same,Activity,[9],5.6
C[n+]1c2ccccc2cc2cc(N=[N+]=[N-])ccc21.[Cl-],Mean survival time of infected mice (days),[1],30
same,Activity,[2],30
same,Activity,[3],14.5
same,Activity,[4],13.9
same,Mean survival of mice (days),[5],4.8
same,Activity,[6],4.4
same,Activity,[7],5.5
same,Activity,[8],4.8
same,Activity,[9],4.2
[N-]=[N+]=Nc1ccc2c(N)c3ccccc3nc2c1,Mean survival time of infected mice (days),[1],25.3
same,Activity,[2],26.8
same,Activity,[11],5.2
same,Activity,[3],6.3
same,Activity,[4],14.2
same,Activity,[6],5.8
same,Activity,[7],7.6
C[n+]1c2ccccc2c(N)c2ccccc21.[Cl-],Mean survival time of infected mice (days),[1],30
same,Activity,[2],30
same,Activity,[3],5.4
same,Activity,[4],21
same,Mean survival of mice (days),[5],6.2
same,Activity,[6],4.2
same,Activity,[7],5.8
C[n+]1c2ccccc2cc2ccc(N=[N+]=[N-])cc21.[Cl-],Mean survival time of infected mice (days),[1],30
same,Activity,[2],30
same,Activity,[10],4.4
same,Activity,[11],5.8
same,Activity,[3],6.6
same,Activity,[4],30
same,Activity,[12],4.7
same,Mean survival of mice (days),[5],5
same,Activity,[6],5.4
same,Activity,[7],8.6
C[n+]1c2ccccc2c(N=[N+]=[N-])c2ccccc21.[Cl-],Mean survival time of infected mice (days),[1],30
same,Activity,[2],30
same,Activity,[3],3.6
same,Activity,[4],20
same,Mean survival of mice (days),[5],8.6
same,Activity,[6],5
same,Activity,[7],6.8
same,Activity,[8],5.2
same,Activity,[9],6.2
C[n+]1c2ccccc2cc2cc(N)ccc21.[Cl-],Mean survival time of infected mice (days),[1],30
same,Activity,[2],30
same,Activity,[3],5.8
same,Activity,[4],6.8
same,Activity,[6],3.6
same,Activity,[7],6
Nc1cccc2nc3ccccc3c(N)c12,Activity,[13],5.4
same,Activity,[14],4.6
same,Activity,[15],30
same,Activity,[16],30
same,Activity,[17],4.6
same,Activity,[18],5.6
[N-]=[N+]=Nc1ccc(Nc2c3ccccc3nc3ccccc23)cc1,Mean survival time of infected mice (days),[1],4.8
same,Activity,[2],30
same,Activity,[3],4
same,Activity,[4],30
same,Activity,[6],4.4
same,Activity,[7],5.8
C[n+]1c2ccccc2cc2c(N)cccc21.[Cl-],Mean survival time of infected mice (days),[1],30
same,Activity,[2],30
same,Activity,[3],4.6
same,Activity,[4],6.4
same,Activity,[6],4
same,Activity,[7],4.2
C[n+]1c2ccccc2cc2ccc(N)cc21.[Cl-],Mean survival time of infected mice (days),[1],30
same,Activity,[3],14.2
same,Activity,[19],30
same,Mean survival of mice (days),[5],15.5
same,Activity,[6],6.9
same,Activity,[7],30
same,Activity,[8],4.6
same,Activity,[9],12.4
Nc1c2ccccc2nc2cccc([N+](=O)[O-])c12,Mean survival time of infected mice (days),[1],30
same,Activity,[2],30
same,Activity,[3],25.4
same,Activity,[4],30
same,Activity,[6],4.4
same,Activity,[7],5.8
Nc1ccc(Nc2c3ccccc3nc3ccccc23)cc1,Mean survival time of infected mice (days),[1],30
same,Activity,[2],30
same,Activity,[3],5
same,Activity,[4],6.4
same,Activity,[6],5.4
same,Activity,[7],4.4
CC[n+]1c(-c2ccccc2)c2cc(N=[N+]=[N-])ccc2c2ccc(N)cc21.[Cl-],Activity,[6],4.6
same,Activity,[7],30
same,Activity,[8],4
same,Activity,[9],27.4
[N-]=[N+]=Nc1c2ccccc2nc2cccc([N+](=O)[O-])c12,Mean survival time of infected mice (days),[1],30
same,Activity,[2],30
same,Activity,[3],10
same,Activity,[4],30
same,Mean survival of mice (days),[5],4
same,Activity,[6],4.2
same,Activity,[7],6
same,Activity,[8],5.4
same,Activity,[9],5
C[n+]1c2ccccc2cc2c(N=[N+]=[N-])cccc21.[Cl-],Mean survival time of infected mice (days),[1],4.4
same,Activity,[2],4.8
same,Activity,[3],6.4
same,Activity,[4],4.8
[N-]=[N+]=Nc1c2ccccc2nc2ccccc12,Mean survival time of infected mice (days),[1],30
same,Activity,[2],30
same,Activity,[3],30
same,Activity,[4],30
same,Mean survival of mice (days),[5],4.2
same,Activity,[6],5
same,Activity,[7],30
same,Activity,[8],4.6
same,Activity,[9],4
C[n+]1c2cc(N)ccc2cc2ccc(N)cc21.[Cl-] [EUFLAVINE],Mean survival time of infected mice (days),[1],30
same,Activity,[3],30
same,Activity,[4],30
same,Activity,[12],7.8
same,Mean survival of mice (days),[5],30
same,Activity,[6],6.9
same,Activity,[7],30
same,Activity,[8],6.3
same,Activity,[9],17.8
CN(C)CCCNc1c2ccccc2nc2cccc([N+](=O)[O-])c12 [NITRACRINE],Mean survival time of infected mice (days),[1],30
same,Activity,[2],30
same,Activity,[3],5.7
same,Activity,[4],30
same,Mean survival of mice (days),[5],10.4
same,Activity,[6],5.7
same,Activity,[7],22.9
same,Activity,[8],6
same,Activity,[9],6.6
